Five molecules from ChEMBL document CHEMBL1139056, “3D-QSAR design of novel antiepileptic sulfamides” (2007) can be followed below.

Active and inactive are the calls of the source. The calls are words filed in the database; no cut-off is given here.

Assay [1] concerns Mus musculus. Put plainly: Anticonvulsant activity in ip dosed Albino mouse by PTZ test. It counts as functional, organism-based. The method, boiled down: (§1)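 Mice of matched age and weight, 12-h light/dark cycle, food and water ad libitum. Dosing ip in 30% PEG 400 and 10% water at 0.01 ml/g body weight. PIC and PTZ seizure tests run by NIH antiepileptic drug development program standard procedures.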

In assay [2] the test system is Mus musculus. Put plainly: Anticonvulsant activity in ip dosed Albino mouse by MES test. It counts as functional. An outline of the steps: (§2)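 Albino mice of matched age and weight, 12-h light/dark cycle, free food and water. Compound given ip in 30% PEG 400 and 10% water, 0.01 ml/g body weight. MES test by NIH antiepileptic drug development program standard procedures. ED50 from groups of six mice at several doses at time of peak effect; Litchfield–Wilcoxon with 95% confidence intervals.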

The test system of assay [3] is Mus musculus. Kind of assay: Anticonvulsant activity in ip dosed Albino mouse assessed as time of peak effect by MES test. It counts as functional. An outline of the steps: as §2
Assay [4] has as its system Mus musculus. Kind of assay: Anticonvulsant activity in ip dosed Albino mouse by PIC test. It counts as functional, organism-based. The method, boiled down: as §1

For orientation: ED50 means the dose at which the effect has come halfway, by size or by number of responders. As to `O=S(=O)(NC1CCCCC1)NC1CCCCC1`, the outcome in the assay with Mus musculus [1] was inactive. Also, the ED50 in the assay on Mus musculus [2] was found to be 151 µmol/kg. Also, in the assay on Mus musculus [3], the Activity worked out at 0.5 h.

With `O=S(=O)(NCc1ccccc1)NCc1ccccc1` [BENZYL(BENZYLSULFAMOYL)AMINE], the result with Mus musculus [1] and with Mus musculus [4] was inactive. In the assay with Mus musculus [2], this molecule returned a 50% effective dose (ED50) of 238 µmol/kg. Further, in the assay on Mus musculus [3], the Activity is 2 h.

Consider `O=S(=O)(N1CCOCC1)N1CCOCC1`, for which the result in the assay with Mus musculus [1], with Mus musculus [2] and in the assay with Mus musculus [4] was inactive.

Consider `CCCCNS(=O)(=O)NCCCC` [BUTYL(BUTYLSULFAMOYL)AMINE], for which the result with Mus musculus [1] and with Mus musculus [4] was inactive. In the assay with Mus musculus [2], this molecule registered an ED50 of 295 µmol/kg. In addition, the Activity in the assay with Mus musculus [3] stood at 2 h.

In the case of `O=S(=O)(NC1CC1)NC1CC1`, the result in the assay on Mus musculus [1], in the assay with Mus musculus [2] and with Mus musculus [4] was inactive.
